Results: publication PMC6489498 (Inorganic chemistry, 2017)
Like-named read-outs stand apart in the source and are kept apart here.

Assays:
[1] = MBP hydroxyl pKa from pH-dependent optical spectra; format: physicochemical
CoCA = format: physicochemical, bovine; conditions: calculated from first addition (3.75 μM MBP) to 38 μM CoCA; thione coordinated
Outline: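 UV-vis titration of 38 μM CoCA with MBP in 50 mM phosphate, pH 7.5. ΔA of protonated and deprotonated bands converted to concentrations using the εOH–εO− difference, then to mole fractions vs MBP added. Effective pKa calculated from the first addition (3.75 μM), […]. Shift expressed relative to the free-MBP hydroxyl pKa.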

ZnCA = conditions: with ZnCA; ref 7 (Martin, et al); cited from earlier work
[2] = solution of the free MBP, pH varied (UV-vis optical spectra)

Row | pKa [1] | deprotonated form present at physiological pH ([1]; expected from pKa) | pKa [1, 2] | effective pKa (CoCA) | Compound | Ki (ZnCA) [µM]
1 | 8.3 | ~ 15% | ~8.3 | 7.6 | Cc1cc(=S)c(O)co1 [ATM, 5-hydroxy-2-methyl-4H-pyran-4-thione] | 650
2 | 9 | – | ~9 | 8.3 | Cc1occc(=S)c1O [TM, 3-hydroxy-2-methyl-4H-pyran-4-thione] | 1400
3 | 9.5 | – | ~9.5 | 8.4 | Oc1coccc1=S [TPMA, 3-hydroxy-4H-pyran-4-thione] | 1100
